Test results from ChEMBL document CHEMBL4706718, “1,2,4-Oxadiazole-Bearing Pyrazoles as Metabolically Stable Modulators of Store-Operated Calcium Entry” (ACS Med Chem Lett, 2021).
Activity calls are given as the source filed them. The rule behind the calls is not given here.

Legend:
[1] = Stability in CD-1 mouse liver S9 fraction assessed as parent compound remaining at 50 uM measured after 60 mins by HPLC-UV analysis; assay type: ADME, subcellular; settings: read-out: Stabilty
Method in brief: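 Incubated in mouse liver MLS9 fraction supplemented with NADPH. Residual parent substrate measured after 1 h. Three independent experiments, mean ± SEM.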

[2] = system: HEK; experiment: Activation of SOCE channel in tBhQ-treated HEK cells assessed as increase in AUC of calcium entry at 10 uM preincubated for 600 secs followed by calcium addition by Fura-2 AM by fluorescence microscopic analysis; assay type: cell-based; settings: Homo sapiens, filed as activator, time 600.0 sec
Method in brief: (§1)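 HEK cells; intracellular Ca2+ stores emptied with tBhQ (50 μM) in the presence of compound at 10 μM. After 600 s, Ca2+ added and intracellular Ca2+ followed by Fura-2 fluorescence microscopy. SOCE given as percent activity vs control; peak amplitude, AUC and slope of the Ca2+ rise evaluated. Traces average 200 cells over three independent experiments; Mann–Whitney U test vs control.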

[3] = system: HEK; experiment: Activation of SOCE channel in […] assessed as increase in calcium entry in resting cells at 10 uM […] by Fura-2 AM by fluorescence microscopic analysis; assay type: cell-based; settings: Homo sapiens
[4] = Cytotoxicity against HEK cells assessed as cell viability at 10 uM measured after 24 hrs by MTT assay relative to control; assay type: cell-based; settings: human, read-out: Activity
Method in brief: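 MTT viability assay in HEK cells with compound at 10 μM.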

[5] = Stability in CD-1 mouse liver microsomes assessed as parent compound remaining at 50 uM measured after 60 mins by HPLC-UV analysis; assay type: ADME, Microsome; settings: read-out: Stabilty
[6] = system: HEK; experiment: Inhibition of SOCE channel in tBhQ-treated HEK cells assessed as reduction in calcium entry by measuring residual activity at 10 uM preincubated for 600 secs followed by calcium addition by Fura-2 AM by fluorescence microscopic analysis relative to control; assay type: cell-based; settings: Homo sapiens, time 600.0 sec; method in brief: as §1

Q: For `CCCCCC(=O)Nc1ccc(-n2ncc(-c3nc(C)no3)c2C(F)(F)F)cc1`, which remaining at 1 h, 50 µM [1] is on record?
A: The remaining at 1 h, 50 µM was 91%.

Q: And the Activity [2]?
A: The Activity was “Active”.

Q: What about the Activity [3] of the same compound?
A: Its Activity is “inactive”.

Q: What about the viability at 24 h, 10 µM [4] of the same compound?
A: The viability at 24 h, 10 µM was 88.5%.

Q: For `Cc1noc(-c2cnn(-c3ccc(NC(=O)c4ccc(C#N)c(F)c4)cc3)c2C(F)(F)F)n1`, which remaining at 1 h, 50 µM [1] is on record?
A: Its remaining at 1 h, 50 µM is 73%.

Q: With `COc1ccc(OC)c(-c2ccc(NC(=O)c3ccncc3F)cc2)c1` as the compound, how does the remaining at 1 h, 50 µM [5] read?
A: The remaining at 1 h, 50 µM was 15%.

Q: With `CCOC(=O)c1cnn(-c2ccc(NC(=O)C(Cl)=C(Cl)Cl)cc2)c1C(F)(F)F` as the compound, how does the remaining at 1 h, 50 µM [1] read?
A: Its remaining at 1 h, 50 µM is 43%.

Q: Which remaining at 1 h, 50 µM [1] does the source give for `Cc1ccc(S(=O)(=O)Nc2ccc(-n3ncc(-c4nc(C)no4)c3C(F)(F)F)cc2)cc1` here?
A: Its remaining at 1 h, 50 µM is 76%.

Q: With `Cc1noc(-c2cnn(-c3ccc(NC(=O)c4ccco4)cc3)c2C(F)(F)F)n1` as the compound, how does the Activity [6] read?
A: Its Activity is 61.1%.

Q: For `Cc1noc(-c2cnn(-c3ccc(NC(=O)c4c(F)cccc4F)cc3)c2C(F)(F)F)n1`, which remaining at 1 h, 50 µM [1] is on record?
A: Its remaining at 1 h, 50 µM is over 99%.

Q: For `Cc1noc(-c2cnn(-c3ccc(NC(=O)c4ccc([N+](=O)[O-])cc4)cc3)c2C(F)(F)F)n1`, which remaining at 1 h, 50 µM [1] is on record?
A: Its remaining at 1 h, 50 µM is over 99%.

Q: Which remaining at 1 h, 50 µM [1] does the source give for `CCCC(C)OC(=O)c1cnn(-c2ccc(-n3cc(-c4cccc(C(=O)O)c4)nn3)cc2)c1C(F)(F)F` (stereo not drawn) here?
A: Its remaining at 1 h, 50 µM is 74%.

Q: With `Cc1noc(-c2cnn(-c3ccc(NC(=O)c4c(C)noc4C)cc3)c2C(F)(F)F)n1` as the compound, how does the remaining at 1 h, 50 µM [1] read?
A: The remaining at 1 h, 50 µM was 99%.
